What was measured:
[1] = Selectivity index, ratio of IC50 for PMA-differentiated human THP1 cells to IC50 for amastigote stage of Leishmania infantum infected in PMA-differentiated human THP1 cells; type: toxicity; settings: read-out: Ratio IC50
Leishmania tropica = test: Antileishmanial activity against Leishmania tropica MHOM/IT/2012/ISS3130 promastigotes after 72 hrs by MTT assay; type: functional, organism-based; settings: MHOM/IT/2012/ISS3130, 72 h
Outline: (§1)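 Promastigotes grown in Schneider's medium with 10% FCS at 22 °C. Assay in RPMI with 10% FCS, 20 mM Hepes and 2 mM glutamine, 5×10⁶ parasites/mL, seven serial dilutions from DMSO stocks, 72 h at 22 °C. MTT added for 3 h, pellet lysed in SDS/DMF, A550 read against 650 nm reference. IC50 given as mean of separate duplicate experiments; amphotericin B as reference.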

Leishmania infantum [2] = test: Antileishmanial activity against Leishmania infantum MHOM/TN/80/IPT1 promastigotes after 72 hrs by MTT assay; type: functional, organism-based; settings: MHOM/TN/80/IPT1, 72 h; outline: as §1
[3] = Selectivity index, ratio of IC50 for PMA-differentiated human THP1 cells to IC50 for Leishmania tropica MHOM/IT/2012/ISS3130 promastigotes; type: toxicity; settings: read-out: Ratio IC50
Leishmania infantum [4] = test: Antileishmanial activity against amastigote stage of Leishmania infantum infected in PMA-differentiated human THP1 cells assessed as inhibition of parasite growth at 0.5 uM after 72 hrs by Giemsa staining based light microscopy relative to control; type: functional; settings: THP-1, 72 h
Outline: (§2)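 THP-1 cells at 5×10⁵ cells/mL differentiated with 0.1 μM PMA for 48 h, then infected with metacyclic L. infantum promastigotes (1:10 macrophage:parasite) for 24 h. Washed monolayers exposed to compound for 72 h, methanol-fixed and Giemsa-stained. Percent infected macrophages versus untreated scored by light microscopy, and IC50 derived. Single-concentration values are means of two or three experiments, IC50 of two.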

Leishmania infantum [5] = test: Antileishmanial activity against amastigote stage of Leishmania infantum infected in PMA-differentiated human THP1 cells assessed as inhibition of parasite growth after 72 hrs by Giemsa staining based light microscopy; type: functional, organism-based; settings: THP-1, 72 h; outline: as §2
[6] = Selectivity index, ratio of IC50 for PMA-differentiated human THP1 cells to IC50 for Leishmania infantum MHOM/TN/80/IPT1 promastigotes; type: toxicity; settings: read-out: Ratio IC50
THP-1 = test: Cytotoxicity against PMA-differentiated human THP1 cells after 72 hrs by MTT assay; type: cell-based; settings: THP-1, 72 h
Outline: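 THP-1 cells at 5×10⁵ cells/mL, differentiated with 0.1 μM PMA for 48 h, then exposed to serial dilutions for 72 h. Viability read by MTT; IC50 for growth inhibition. Duplicate experiments, mean reported.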

Mus musculus [7] = test: Toxicity in C57Bl/6 mouse assessed as survival at 300 mg/kg, po administered as single dose measured twice daily up to 30 days; type: organism-based; settings: in vivo, 720 h
Outline: (§3)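 Healthy female C57Bl/6 mice, groups of four or five, received one oral dose. Compound was first dissolved in DMSO, then suspended in 0.5% hydroxyethylcellulose-0.1% Tween 80. Behaviour and appearance were checked twice daily for 30 days. A dose counted as tolerated if all mice survived 30 days with normal appearance and behaviour.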

Leishmania infantum [8] = test: Antileishmanial activity against Leishmania infantum MHOM/TN/1980/IPT-1 amastigotes infected in sc dosed Balb/c mouse assessed as reduction in liver parasite load administered for 4 to 5 days measured post last dose; type: functional, organism-based
Outline: (§4)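 Balb/c mice (18-20 g) inoculated via tail vein with 2×10⁶ semi-purified L. infantum IPT-1 amastigotes. Dosing p.o. (0.1% Tween/0.5% HEC in water, or water) or s.c. (sunflower oil, or water) for 4 or 5 consecutive days from day 9 post-infection.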

Leishmania infantum [9] = test: Antileishmanial activity against Leishmania infantum MHOM/TN/1980/IPT-1 amastigotes infected in Balb/c mouse assessed as reduction in liver parasite load at 100 mg/kg, po administered for 4 days measured post last dose relative to control; type: functional; design: scale not given: the % may be the effect or the level left; outline: as §4
Leishmania infantum [10] = test: Antileishmanial activity against Leishmania infantum MHOM/TN/1980/IPT-1 amastigotes infected in po dosed Balb/c mouse assessed as reduction in liver parasite load administered for 4 to 5 days measured post last dose; type: functional, organism-based; outline: as §4
BMDM [11] = test: Induction of reactive oxygen species production in IFNgamma-primed mouse BMDM measured after 24 hrs by H2DCFDA probe based assay; type: functional, cell-based
Mus musculus [12] = test: Toxicity in Balb/c mouse infected with Leishmania infantum MHOM/TN/1980/IPT-1 amastigotes assessed as death at 100 mg/kg, administered for 4 days measured on day 10 to 12; type: organism-based; settings: in vivo, 96 h
Leishmania infantum [13] = test: Antileishmanial activity against Leishmania infantum MHOM/TN/1980/IPT-1 amastigotes infected in Balb/c mouse assessed as reduction in liver parasite load at 5 mg/kg, sc administered for 5 days measured post last dose relative to control; type: functional; design: scale not given: the % may be the effect or the level left
Outline: as §4, with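 “post-infection. On day 13 or 14, liver weight × amastigotes per liver cell gives relative load, expressed versus the untreated control group mean.” for “post-infection.”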

Leishmania infantum [14] = test: Antileishmanial activity against Leishmania infantum MHOM/TN/1980/IPT-1 amastigotes infected in Balb/c mouse assessed as reduction in liver parasite load at 10 mg/kg, sc administered for 4 days measured post last dose relative to control; type: functional; design: scale not given: the % may be the effect or the level left
Outline: as §4, with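 “post-infection. On day 13 or 14, liver weight × amastigotes per liver cell gives relative load, expressed versus the untreated control group mean.” for “post-infection.”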

BMDM [15] = test: Induction of nitric oxide production in IFNgamma-primed mouse BMDM measured after 24 hrs by Griess assay; type: functional, cell-based
Mus musculus [16] = test: Toxicity in C57Bl/6 mouse assessed as effect on normal appearance at 300 mg/kg, po administered as single dose measured twice daily up to 30 days; type: organism-based; settings: in vivo, 720 h; outline: as §3
Leishmania infantum [17] = test: Antileishmanial activity against Leishmania infantum MHOM/TN/1980/IPT-1 amastigotes infected in Balb/c mouse assessed as reduction in liver parasite load at 60 mg/kg, po administered for 4 days measured post last dose relative to control; type: functional; design: scale not given: the % may be the effect or the level left
Outline: as §4, with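 “post-infection. On day 13 or 14, liver weight × amastigotes per liver cell gives relative load, expressed versus the untreated control group mean.” for “post-infection.”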

Mus musculus [18] = test: Toxicity in C57Bl/6 mouse assessed as effect on normal behavior at 300 mg/kg, po administered as single dose measured twice daily up to 30 days; type: organism-based; settings: in vivo, 720 h; outline: as §3

Row | Compound | selectivity ratio [1] | IC50 (Leishmania tropica) | IC50 (Leishmania infantum [2]) | selectivity ratio [3] | inhibition at 0.5 µM (Leishmania infantum [4]) | IC50 (Leishmania infantum [5]) | selectivity ratio [6] | IC50 (THP-1) | Activity (Mus musculus [7]) | Activity (Leishmania infantum [8]) | Activity (Leishmania infantum [9]) | Activity (Leishmania infantum [10]) | Activity (BMDM [11]) | Activity (Mus musculus [12]) | Activity (Leishmania infantum [13]) | Activity (Leishmania infantum [14]) | Activity (BMDM [15]) | Activity (Mus musculus [16]) | Activity (Leishmania infantum [17]) | Activity (Mus musculus [18])
1 | CC(CCCNCc1ccc(-c2csc3ccc(F)cc23)cc1)Nc1ccnc2cc(Cl)ccc12 (stereo not drawn) | 3.34 | 910 nM | 980 nM | 2.7 | 36.9% | 730 nM | 2.5 | 2440 nM |  |  |  |  |  |  |  |  |  |  |  | 
2 | Fc1ccc2scc(-c3ccc(CNCCCCNc4ccnc5ccccc45)cc3)c2c1 | 3.61 | 1020 nM | 1240 nM | 2.3 | 42.7% | 650 nM | 1.9 | 2350 nM | Toxic |  |  |  |  |  |  |  |  |  |  | 
3 | Cl.Cl.Cl.Cl.Clc1ccc2c(NCCCN3CCN(CCCNCCC45CC6CC(CC(C6)C4)C5)CC3)ccnc2c1 | 3.22 | 510 nM | 520 nM | 2 | 72.2% | 310 nM | 1.9 | 1000 nM | Non-Toxic | Dose-dependent effect | 100% | Dose-dependent effect | Dose-dependent effect | Toxic | 57% | 81% | Dose-dependent effect | Non-Toxic | 96% | Non-Toxic
4 | CC(CCCNCc1ccc(-c2csc3ccc(C#N)cc23)cc1)Nc1ccnc2ccccc12 (stereo not drawn) | 3.51 | 1220 nM | 1550 nM | 2.3 | 42.2% | 790 nM | 1.8 | 2790 nM |  |  |  |  |  |  |  |  |  |  |  | 
5 | N#Cc1ccc(-c2ccc(-c3ccc(CNCCCCCCCCNc4ccnc5c4CCCC5)cc3)s2)cc1 | < 2.31 | 750 nM | 720 nM | 3.1 | 29.6% | > 1000 nM | 3.2 | 2310 nM |  |  |  |  |  |  |  |  |  |  |  | 
6 | N#Cc1ccc2c(CNCCCCNc3ccnc4cc(Cl)ccc34)csc2c1 | 3.29 | 1240 nM | 1230 nM | 3.4 | 38.9% | 1290 nM | 3.4 | 4250 nM |  |  |  |  |  |  |  |  |  |  |  | 
7 | Clc1ccc2c(NCCCNCc3csc4ccccc34)ccnc2c1 | 1.6 | 1310 nM | 1140 nM | 2.3 | 26.4% | 1850 nM | 2.6 | 2960 nM |  |  |  |  |  |  |  |  |  |  |  | 
8 | C[C@@H]1[C@H](O)[C@@H](C)/C=C/C=C/C=C/C=C/C=C/C=C/C=C/[C@H](O[C@@H]2O[C@H](C)[C@@H](O)[C@H](N)[C@@H]2O)C[C@@H]2O[C@](O)(C[C@@H](O)C[C@@H](O)[C@H](O)CC[C@@H](O)C[C@@H](O)CC(=O)O[C@H]1C)C[C@H](O)[C@H]2C(=O)O [AMPHOTERICIN B] | > 51.4 | 140 nM | 130 nM | > 77.1 | 95.5% | 210 nM | > 83.1 | > 10800 nM |  |  |  |  |  |  |  |  |  |  |  | 
9 | Fc1ccc2scc(CNCCCCNc3ccnc4cc(Cl)ccc34)c2c1 | < 1.91 | 500 nM | 510 nM | 3.8 | 26.4% | > 1000 nM | 3.8 | 1910 nM |  |  |  |  |  |  |  |  |  |  |  | 
10 | CC(CCN(C)CCC12CC3CC(CC(C3)C1)C2)Nc1ccnc2cc(Cl)ccc12 (stereo not drawn) | 1.72 | 1840 nM | 2460 nM | 1.8 | 29.6% | 1910 nM | 1.3 | 3290 nM |  |  |  |  |  |  |  |  |  |  |  | 

Source: ChEMBL document CHEMBL4196114 (ACS Med Chem Lett, 2018)
